MC4R ag barr = human MC4R agonism via beta-arrestin; activation, % at 8.9 µM; P32245; U2OS MC4R beta-arrestin complementation, luminescence; percent of melanotan II response, DMSO zero; AID 540308; 360,000 compounds, 0.98% hits;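 active = activation above a per-plate cutoff, the mean activation of sample wells on that plate plus 3 SD, cut at about 8% in these data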
Target sequence (P32245 whole entry, looked up): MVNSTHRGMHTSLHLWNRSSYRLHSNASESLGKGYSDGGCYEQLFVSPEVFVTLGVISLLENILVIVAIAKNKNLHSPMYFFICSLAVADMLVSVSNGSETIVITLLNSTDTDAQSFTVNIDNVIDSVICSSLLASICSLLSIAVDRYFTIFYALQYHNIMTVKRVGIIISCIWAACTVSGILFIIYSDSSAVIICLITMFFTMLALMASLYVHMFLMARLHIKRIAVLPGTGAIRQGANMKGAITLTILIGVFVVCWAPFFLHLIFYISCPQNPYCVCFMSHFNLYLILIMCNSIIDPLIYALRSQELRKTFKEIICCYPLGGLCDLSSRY
Bfl-1 A1 inh = inhibitors of the anti-apoptotic protein A1, read as caspase activation. MEF A1-2A-BIM cells, Caspase-Glo 3/7 luminescence, 3 h; percent of clofoctol response, vehicle zero. caspase activation, % (test concentration not listed). 330,000 compounds, 0.066% hits. AID 2462;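 active = over half of replicate activation scores above 10%, or exactly half above 10 with the replicate mean above 10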
TbMetRS inhib = Trypanosoma brucei MetRS inhibition; purified T. brucei MetRS, ATP depletion, Kinase-Glo luminescence; AID 624268; inhibition, % at 11.9 µM; 360,000 compounds, 0.4% hits;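 active = inhibition above a per-plate cutoff of the control wells' mean inhibition plus 3 SD, cut at about 5.5% in these data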;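 note: 0% = DMSO wells median and 100% = median of wells with control inhibitor compound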
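assay system = parasite MetRS enzyme | timing = 15 min preincubation, 2 h reaction, all 25 °C | evaluation = percent inhibition relative to median high and low control wells | medium = HEPES buffer containing pyrophosphatase, BSA, spermine, DTT | compound = single dose, 11.9 µM final nominal, 0.9% final DMSO | detection = Kinase-Glo luminescence, ATP depletion format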
NLRP3 yeast inh = NALP3 inhibition in yeast; Yeast reconstituted NLRP3/ASC/caspase-1, beta-gal luminescence, 24 h; inhibition, % at 10 µM; 330,000 compounds, 0.39% hits; AID 2825;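 active = inhibition of 50% or more; inactive = inhibition below 50%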;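 note: plate controls were induced DMSO wells for no effect and uninduced yeast grown without galactose for full effect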
NALP1 yeast inh = inhibitors of NALP1 inflammasome in yeast; 280,000 compounds, 0.61% hits; inhibition, % at 10 µM; S. cerevisiae NALP1/ASC/caspase-1 growth, X-gal OD620, 72 h; AID 2071; in the data active = inhibition mostly above about 24%, no sharp cut-off; inactive = mostly below about 32%
MC4R antagonist = blocks human MC4R cAMP signaling; P32245; MC4R-expressing cells, MTII-stimulated cAMP, LANCE TR-FRET; inhibition, % at 6.5 µM; 360,000 compounds, 0.48% hits; AID 540295;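 active = inhibition above its plate's cutoff, the mean of tested wells on that plate plus 3 SD, cut at about 29% in these data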;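 note: 0% = Melanotan II alone and 100% = Melanotan II plus saturating MCL0020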
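Test system: U2OS cells stably expressing human melanocortin 4 receptor (MC4R); also added: Melanotan II challenge; compound: 6.5 µM single dose; timing: 30-min compound preincubation, 1-h Melanotan II challenge, 1-h detection, room temperature; signal: Eu-cAMP/anti-cAMP TR-FRET, emission 671 nm; repeats: one well per compound, no replicates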
An asterisk follows results filed as active. Compounds with a hit are over-represented: about 2.5% of the library has one in this group of screens.

How did Cc1cc(C)cc(OCC(=O)OC/C(O)=C(\C#N)c2nc3ccccc3[nH]2)c1 do in these assays?
MC4R ag barr: 13.6*; Bfl-1 A1 inh: 0.5; TbMetRS inhib: 0.1; NLRP3 yeast inh: 4.9; NALP1 yeast inh: -8.6; MC4R antagonist: -4.6

How did O=C(CC1C(=O)NCCN1Cc1ccccc1C(F)(F)F)NC1CCCCCC1 (centres undefined) do in these assays?
MC4R ag barr: -0.1; Bfl-1 A1 inh: 1.0; TbMetRS inhib: -0.4; NLRP3 yeast inh: 0.0; NALP1 yeast inh: 29.0; MC4R antagonist: -3.6

How did NC(=O)COc1ccc(/C=N/NS(=O)(=O)c2ccccc2)cc1 do in these assays?
MC4R ag barr: -0.1; Bfl-1 A1 inh: 0.3; TbMetRS inhib: 0.1; NLRP3 yeast inh: 1.8; NALP1 yeast inh: 39.5*; MC4R antagonist: 0.8

What do the screens show for `O=C(COC(=O)c1ccccc1NC(=O)c1ccco1)Nc1ncc(Cl)cc1Cl`?
MC4R ag barr: 0.1; Bfl-1 A1 inh: 0.5; TbMetRS inhib: -1.2; NLRP3 yeast inh: -0.4; NALP1 yeast inh: 11.8; MC4R antagonist: 3.5

How did CC(C)Oc1ccc(S(=O)(=O)N2CCOCC2)cc1NC(=O)CN1C(=O)NC2(CCCC2)C1=O do in these assays?
MC4R ag barr: 0.5; Bfl-1 A1 inh: -0.4; TbMetRS inhib: -0.6; NLRP3 yeast inh: 0.3; NALP1 yeast inh: -1.3; MC4R antagonist: -2.0

Results for CCCn1c(N)c(N2CCCCC2)c(=O)n(CC(=O)Nc2cccc(S(=O)(=O)N(C)C)c2)c1=O ?
MC4R ag barr: 0.6; Bfl-1 A1 inh: 0.0; TbMetRS inhib: -0.1; NLRP3 yeast inh: 13.1; MC4R antagonist: 7.0

Results for CCCNC(=O)C(Cc1ccccc1C)NC(=O)c1ccc(C(F)(F)F)cc1 (centres undefined) ?
MC4R ag barr: -1.1; Bfl-1 A1 inh: 2.7; TbMetRS inhib: 0.3; NLRP3 yeast inh: 8.5; MC4R antagonist: 5.9

How did CSCCC(NC(=O)c1ccccc1Cl)C(=O)OCC(=O)N1CCCC1=O (centres undefined) do in these assays?
MC4R ag barr: -0.5; Bfl-1 A1 inh: 0.0; TbMetRS inhib: -0.2; NLRP3 yeast inh: 7.3; MC4R antagonist: 21.9

What do the screens show for `Fc1ccc(Nc2ccnc(Nc3ccc(F)cc3)n2)cc1`?
MC4R ag barr: 0.4; Bfl-1 A1 inh: -1.0; TbMetRS inhib: 2.1; NLRP3 yeast inh: 21.0; NALP1 yeast inh: 84.3*; MC4R antagonist: 8.8

Results for CC(=O)C(=Cc1ccc(Cl)cc1)C(=O)c1ccccc1 ?
TbMetRS inhib: -0.5

How did O=C(NCc1ccc(OC(F)(F)F)cc1)C1CC(c2ccc(C(F)(F)F)cc2)=NO1 (centres undefined) do in these assays?
MC4R ag barr: 5.2; Bfl-1 A1 inh: 0.1; TbMetRS inhib: -0.1; NLRP3 yeast inh: 6.9; MC4R antagonist: 4.6

Results for Cc1ccc2nc(SCc3nc4ccccc4c(=O)[nH]3)[nH]c2c1 ?
MC4R ag barr: -1.6; Bfl-1 A1 inh: -0.7; TbMetRS inhib: 0.5; NLRP3 yeast inh: 11.5; NALP1 yeast inh: 4.0; MC4R antagonist: -5.9

How did COc1ccc(C(=O)N(Cc2sccc2C)C2CCS(=O)(=O)C2)cc1 (centres undefined) do in these assays?
MC4R ag barr: -2.0; Bfl-1 A1 inh: 1.4; TbMetRS inhib: -0.3; NLRP3 yeast inh: 4.9; NALP1 yeast inh: 26.1*; MC4R antagonist: 1.9

Results for Nc1nc2nccc(-c3ccc(Cl)cc3)n2n1 ?
MC4R ag barr: -0.3; Bfl-1 A1 inh: -1.6; TbMetRS inhib: -0.7; NLRP3 yeast inh: 33.6; NALP1 yeast inh: 36.3*; MC4R antagonist: 4.1

How did O=C(c1cc(-c2cccc(Cl)c2)on1)N1CCN(c2ccccc2)CC1 do in these assays?
MC4R ag barr: 0.7; Bfl-1 A1 inh: 0.3; TbMetRS inhib: -1.0; NLRP3 yeast inh: 10.5; NALP1 yeast inh: 8.8; MC4R antagonist: -2.1

Results for CCOC(=O)c1c2ccc(OCC(=O)N/N=C/c3ccc(C)cc3)cc2n2ccccc12 ?
MC4R ag barr: 0.8; Bfl-1 A1 inh: 34.8*; TbMetRS inhib: -0.5; NLRP3 yeast inh: 9.7; NALP1 yeast inh: 22.2; MC4R antagonist: -1.8

Results for COc1cccc(-c2cc(C(=O)Nc3cc(C)on3)no2)c1 ?
MC4R ag barr: 8.5*; Bfl-1 A1 inh: -2.2; TbMetRS inhib: -0.8; NLRP3 yeast inh: 12.4; NALP1 yeast inh: 8.4; MC4R antagonist: 0.7

How did COc1ccc(C(=O)NCCNC(C)=O)cc1S(=O)(=O)NCc1ccc(Cl)cc1 do in these assays?
MC4R ag barr: -1.0; Bfl-1 A1 inh: 0.0; TbMetRS inhib: 0.4; NLRP3 yeast inh: 6.4; NALP1 yeast inh: 28.2*; MC4R antagonist: -2.0

How did Cc1ccc(S(=O)(=O)Nc2ccccc2-c2nc3ccccc3[nH]c2=O)cc1 do in these assays?
MC4R ag barr: -2.7; Bfl-1 A1 inh: -0.1; TbMetRS inhib: -0.1; NLRP3 yeast inh: 13.9; MC4R antagonist: 3.5

What do the screens show for `COc1ccc(/C=C(/NC(=O)c2ccccc2)c2nc3ccccc3[nH]2)cc1OC`?
MC4R ag barr: -1.1; Bfl-1 A1 inh: 0.4; TbMetRS inhib: 0.1; NLRP3 yeast inh: 15.4; NALP1 yeast inh: 6.8; MC4R antagonist: -7.5

Results for CCC(=O)Nc1ccc(N2CCCCC2)cc1 ?
MC4R ag barr: -1.4; Bfl-1 A1 inh: 0.2; TbMetRS inhib: -0.8; NLRP3 yeast inh: 6.7; NALP1 yeast inh: 40.2*; MC4R antagonist: 5.8

How did CC(C)(C)c1ccc(Cn2c(=O)cnc3ccccc32)cc1 do in these assays?
MC4R ag barr: 0.9; Bfl-1 A1 inh: -0.2; TbMetRS inhib: 0.2; NLRP3 yeast inh: 31.5; NALP1 yeast inh: 5.4; MC4R antagonist: -20.6

How did O=C(OCc1nc2ccccc2[nH]1)C12CC3CC(CC(C3)C1)C2 do in these assays?
MC4R ag barr: 0.8; Bfl-1 A1 inh: 0.3; TbMetRS inhib: 47.2*; NLRP3 yeast inh: 3.5; NALP1 yeast inh: -0.8; MC4R antagonist: 6.3

What do the screens show for `Cc1cccn2c(=S)[nH]nc12`?
MC4R ag barr: -1.3; TbMetRS inhib: -0.2; MC4R antagonist: 8.7

What do the screens show for `CC1(C)SC[C@H](C(=O)Nc2cccc(Cl)c2)N1C=O`?
MC4R ag barr: -3.0; Bfl-1 A1 inh: 0.3; TbMetRS inhib: -0.1; NLRP3 yeast inh: 1.2; NALP1 yeast inh: 37.3*; MC4R antagonist: 0.2

What do the screens show for `COc1cccc(-c2cc(NC=O)c3ncc(-c4cccc(C(=O)N(C)C)c4)n3c2)c1`?
MC4R ag barr: 2.0; TbMetRS inhib: -0.3; MC4R antagonist: -12.4

Results for CCOC(=O)c1c(C)n(-c2ccccc2)c2ccc(OCCN(C)C)cc12 ?
MC4R ag barr: 1.9; Bfl-1 A1 inh: 0.5; TbMetRS inhib: -2.2; NLRP3 yeast inh: 12.0; NALP1 yeast inh: 43.6*; MC4R antagonist: 6.6

Results for O=C(COC(=O)c1c(Cl)ccc(Cl)c1Cl)NCC1CCCO1 (centres undefined) ?
MC4R ag barr: -0.4; Bfl-1 A1 inh: 0.9; TbMetRS inhib: -0.4; NLRP3 yeast inh: 19.2; MC4R antagonist: -1.1

What do the screens show for `O=C(c1cccs1)N1CCc2ccccc21`?
MC4R ag barr: 2.0; Bfl-1 A1 inh: -9.6; TbMetRS inhib: 0.0; NLRP3 yeast inh: 15.4; NALP1 yeast inh: 24.7; MC4R antagonist: 9.1

Screens (PubChem BioAssay)
